# Laboratory results reported in ChEMBL document CHEMBL3286180, “Efficacious inhaled PDE4 inhibitors with low emetic potential and long duration of action for the treatment of COPD” (J Med Chem, 2014).
# pIC50: −log10 of the molar value. Active and inactive are the calls of the source. The rule behind the calls is not given here.
# Legend:
# Rattus norvegicus [1] = test: Antiinflammatory activity in Sprague-Dawley rat assessed as inhibition of LPS-induced bronchoalveolar lavage neutrophils measured as terminal lung concentration at 0.1 mg/ml, inhalation administered as nebulized suspension; type: functional
# Summary of the method: (§1)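 Rats were given the compound as an aqueous nebulized aerosol by nose-only inhalation 30 min before LPS challenge. Dose is expressed as mg/mL nebulizer concentration. Lung neutrophilia was the readout, and terminal lung concentration (nM) was measured. Groups held 8−10 animals per treatment.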
# Rattus norvegicus [2] = test: Antiinflammatory activity in nasally dosed Sprague-Dawley rat assessed as inhibition of LPS-induced bronchoalveolar lavage neutrophils measured as lung concentration administered as […]; type: functional
# Summary of the method: (§2)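 ED80 was derived from the nose-only nebulized-solution dose response in rats dosed 30 min before LPS challenge, with neutrophilia as the readout. ED80 is given as nebulizer concentration, as the matching terminal total lung concentration, and as lung deposited dose estimated from measured filter sample and terminal lung levels.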
# [3] = Intrinsic clearance in rat hepatocytes measured per 10^6 cells; type: ADME, cell-based, Hepatocyte; conditions: read-out: CLH
# PBMC = test: Antiinflammatory activity in human PBMC assessed as inhibition of LPS-induced TNFalpha production after 20 hrs by fluorescence linked immunosorbant assay; type: functional, cell-based
# [4] = Half life in rat at 1 mg/kg, iv; type: ADME, organism-based; design: dose 1 mg/kg, route intravenous; conditions: in vivo
# Summary of the method: (§3)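 Rat pharmacokinetics were run at 1 mg/kg, given iv or by intratracheal instillation, with 2−3 animals per study.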
# Rattus norvegicus [5] = test: Apparent volume of distribution in rat at 1 mg/kg, iv; type: ADME, organism-based; design: dose 1 mg/kg, route intravenous; conditions: in vivo; summary of the method: as §3
# Rattus norvegicus [6] = test: Antiinflammatory activity in Sprague-Dawley rat assessed as inhibition of LPS-induced bronchoalveolar lavage neutrophils at 0.03 mg/ml, inhalation administered as nebulized suspension; type: functional, organism-based; summary of the method: as §1
# Rattus norvegicus [7] = test: Antiinflammatory activity in Sprague-Dawley rat assessed as inhibition of LPS-induced bronchoalveolar lavage neutrophils measured as terminal lung concentration at 0.03 mg/ml, inhalation administered as nebulized suspension; type: functional; summary of the method: as §1
# [8] = Oral bioavailability in rat at 1 mg/kg; type: ADME, organism-based; conditions: in vivo
# [9] = Volume of distribution at steady state in rat at 1 mg/kg, iv; type: ADME, organism-based; design: dose 1 mg/kg, route intravenous; conditions: in vivo, read-out: Vdss
# Rattus norvegicus [10] = test: Antiinflammatory activity in Sprague-Dawley rat assessed as inhibition of LPS-induced bronchoalveolar lavage neutrophils measured as terminal lung concentration at 0.1 mg/ml, inhalation administered as […] treated 12 hrs before LPS; type: functional
# Summary of the method: (§4)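 Duration protocol: rats received a nose-only inhalation of nebulized aqueous compound solution 12 h before LPS challenge. Dose is expressed as mg/mL nebulizer concentration. Readout was LPS-induced pulmonary neutrophilia, with terminal lung concentration (nM) measured. Groups held 8−10 animals per treatment.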
# [11] = Half life in rat at 1 mg/kg, it; type: ADME, organism-based; design: dose 1 mg/kg, route endotracheal; conditions: in vivo, inhaled or intranasal; summary of the method: as §3
# Rattus norvegicus [12] = test: Antiinflammatory activity in Sprague-Dawley rat assessed as inhibition of LPS-induced bronchoalveolar lavage neutrophils measured as LPS duration at 0.1 mg/ml, inhalation administered as nebulized suspension; type: functional, organism-based; summary of the method: as §4
# Rattus norvegicus [13] = test: Antiinflammatory activity in Sprague-Dawley rat assessed as inhibition of LPS-induced bronchoalveolar lavage neutrophils measured as terminal lung concentration at 0.01 mg/ml, inhalation administered as nebulized suspension; type: functional; summary of the method: as §1
# Rattus norvegicus [14] = test: Antiinflammatory activity in Sprague-Dawley rat assessed as inhibition of LPS-induced bronchoalveolar lavage neutrophils at 0.01 mg/ml, inhalation administered as nebulized suspension; type: functional; summary of the method: as §1
# [15] = Clearance in rat at 1 mg/kg, iv; type: ADME, organism-based; design: dose 1 mg/kg, route intravenous; conditions: in vivo; summary of the method: as §3
# Rattus norvegicus [16] = test: Antiinflammatory activity in Sprague-Dawley rat assessed as inhibition of LPS-induced bronchoalveolar lavage neutrophils at 0.1 mg/ml, inhalation administered as nebulized suspension; type: functional, organism-based; summary of the method: as §1
# Blood [17] = test: Antiinflammatory activity in human whole blood assessed as inhibition of LPS-induced TNFalpha production after 20 hrs by ELISA; type: functional, tissue-based
# [18] = Half life in dog; type: ADME, organism-based, Canis lupus familiaris; conditions: in vivo
# [19] = Clearance in dog; type: ADME, organism-based, Canis lupus familiaris; conditions: in vivo
# [20] = Lipophilicity, log K of the compound; type: physicochemical; conditions: octanol/water
# [21] = Apparent volume of distribution in dog; type: ADME, organism-based, Canis lupus familiaris; conditions: in vivo, read-out: Vz/F
# Rattus norvegicus [22] = test: Antiinflammatory activity in nasally dosed Sprague-Dawley rat assessed as inhibition of LPS-induced bronchoalveolar lavage neutrophils measured as lung deposited dose administered as […]; type: functional; summary of the method: as §2
# [23] = target: 3',5'-cyclic-AMP phosphodiesterase 4A (Homo sapiens, UniProt P27815); test: Inhibition of human PDE4A1A using [3H]cAMP by packard topcount scintillation counting analysis
# [24] = Aqueous solubility of the compound at pH 7.4; type: physicochemical; conditions: aqueous medium
# [25] = target: Voltage-gated inwardly rectifying potassium channel KCNH2 (Homo sapiens, UniProt Q12809); test: Inhibition of human ERG
# [26] = Volume of distribution at steady state in dog; type: ADME, organism-based, Canis lupus familiaris; conditions: in vivo, read-out: Vdss
# Rattus norvegicus [27] = test: Antiinflammatory activity in Sprague-Dawley rat assessed as inhibition of LPS-induced bronchoalveolar lavage neutrophils measured as terminal lung concentration at 0.3 mg/ml, inhalation administered as nebulized suspension treated 12 hrs before LPS; type: functional; conditions: in the assay text read “nebulized solution” for “nebulized suspension”; summary of the method: as §4
# [28] = Lipophilicity, log D of the compound; type: physicochemical; conditions: octanol/water
# Rattus norvegicus [29] = test: Antiinflammatory activity in Sprague-Dawley rat assessed as inhibition of LPS-induced bronchoalveolar lavage neutrophils measured as terminal lung concentration at 0.03 mg/ml, inhalation administered as […] treated 12 hrs before LPS; type: functional; summary of the method: as §4
# [30] = Oral bioavailability in dog; type: ADME, organism-based, Canis lupus familiaris; conditions: in vivo
# [31] = Fraction unbound in human plasma; type: ADME, cell-free
# Rattus norvegicus [32] = test: Antiinflammatory activity in nasally dosed Sprague-Dawley rat assessed as inhibition of LPS-induced bronchoalveolar lavage neutrophils measured as nebulizer concentration administered as […]; type: functional; summary of the method: as §2
# [33] = target: T1, 3',5'-cyclic-AMP phosphodiesterase 4B (Rattus norvegicus, UniProt P14646)
# T1 sequence (P14646 whole entry): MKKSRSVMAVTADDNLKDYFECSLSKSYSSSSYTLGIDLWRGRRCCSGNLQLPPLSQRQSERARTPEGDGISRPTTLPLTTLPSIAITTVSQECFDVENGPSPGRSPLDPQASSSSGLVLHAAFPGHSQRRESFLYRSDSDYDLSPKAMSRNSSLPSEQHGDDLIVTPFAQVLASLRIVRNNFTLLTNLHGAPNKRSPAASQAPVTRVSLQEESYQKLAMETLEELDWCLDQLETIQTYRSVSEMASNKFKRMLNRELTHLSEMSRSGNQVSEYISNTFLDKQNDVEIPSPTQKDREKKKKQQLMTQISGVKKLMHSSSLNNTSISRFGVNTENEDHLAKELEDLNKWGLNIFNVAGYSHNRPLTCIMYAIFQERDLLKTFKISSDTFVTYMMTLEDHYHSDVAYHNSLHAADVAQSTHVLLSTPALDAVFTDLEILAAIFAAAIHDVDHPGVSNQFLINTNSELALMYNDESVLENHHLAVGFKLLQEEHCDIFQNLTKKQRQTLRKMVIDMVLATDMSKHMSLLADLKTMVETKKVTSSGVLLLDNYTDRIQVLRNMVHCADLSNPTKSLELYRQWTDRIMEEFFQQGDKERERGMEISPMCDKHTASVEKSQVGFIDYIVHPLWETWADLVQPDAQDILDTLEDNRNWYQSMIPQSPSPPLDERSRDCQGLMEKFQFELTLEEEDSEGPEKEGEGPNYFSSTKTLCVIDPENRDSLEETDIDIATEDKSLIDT
# Blood [34] = test: tissue or blood; conditions: Rattus norvegicus, 20 h, read-out: pIC50 (converted)
# [35] = Fraction unbound in rat plasma; type: ADME, cell-free
# [36] = Intrinsic clearance in human liver microsomes; type: ADME; conditions: read-out: CLH
# Rattus norvegicus [37] = test: Antiinflammatory activity in Sprague-Dawley rat assessed as inhibition of LPS-induced bronchoalveolar lavage neutrophils measured as terminal lung concentration at 0.003 mg/ml, inhalation administered as nebulized suspension; type: functional; summary of the method: as §1
# Cytochrome P450 2D6 = Cytochrome P450 2D6 (Homo sapiens, UniProt P10635); test: Inhibition of CYP2D6 (unknown origin); type: ADME
# Rattus norvegicus [38] = test: Antiinflammatory activity in Sprague-Dawley rat assessed as inhibition of LPS-induced bronchoalveolar lavage neutrophils measured as LPS duration at 0.01 mg/ml, inhalation administered as nebulized suspension; type: functional, organism-based; conditions: 0.1 mg/ml, in the assay text read “0.1 mg/ml” for “0.01 mg/ml”; summary of the method: as §4
# Cytochrome P450 2C19 = Cytochrome P450 2C19 (Homo sapiens, UniProt P33261); test: Inhibition of CYP2C19 (unknown origin); type: ADME
# Cytochrome P450 2C9 = Cytochrome P450 2C9 (Homo sapiens, UniProt P11712); test: Inhibition of CYP2C9 (unknown origin); type: ADME
# Cytochrome P450 3A4 = Cytochrome P450 3A4 (Homo sapiens, UniProt P08684); test: Inhibition of CYP3A4 (unknown origin); type: ADME
# CYP (isoform not stated) = test: Time dependent inhibition of CYP (unknown origin) at 50 uM; type: ADME; conditions: human; read-out: TDI
# Sequence of Voltage-gated inwardly rectifying potassium channel KCNH2 (Q12809 whole entry): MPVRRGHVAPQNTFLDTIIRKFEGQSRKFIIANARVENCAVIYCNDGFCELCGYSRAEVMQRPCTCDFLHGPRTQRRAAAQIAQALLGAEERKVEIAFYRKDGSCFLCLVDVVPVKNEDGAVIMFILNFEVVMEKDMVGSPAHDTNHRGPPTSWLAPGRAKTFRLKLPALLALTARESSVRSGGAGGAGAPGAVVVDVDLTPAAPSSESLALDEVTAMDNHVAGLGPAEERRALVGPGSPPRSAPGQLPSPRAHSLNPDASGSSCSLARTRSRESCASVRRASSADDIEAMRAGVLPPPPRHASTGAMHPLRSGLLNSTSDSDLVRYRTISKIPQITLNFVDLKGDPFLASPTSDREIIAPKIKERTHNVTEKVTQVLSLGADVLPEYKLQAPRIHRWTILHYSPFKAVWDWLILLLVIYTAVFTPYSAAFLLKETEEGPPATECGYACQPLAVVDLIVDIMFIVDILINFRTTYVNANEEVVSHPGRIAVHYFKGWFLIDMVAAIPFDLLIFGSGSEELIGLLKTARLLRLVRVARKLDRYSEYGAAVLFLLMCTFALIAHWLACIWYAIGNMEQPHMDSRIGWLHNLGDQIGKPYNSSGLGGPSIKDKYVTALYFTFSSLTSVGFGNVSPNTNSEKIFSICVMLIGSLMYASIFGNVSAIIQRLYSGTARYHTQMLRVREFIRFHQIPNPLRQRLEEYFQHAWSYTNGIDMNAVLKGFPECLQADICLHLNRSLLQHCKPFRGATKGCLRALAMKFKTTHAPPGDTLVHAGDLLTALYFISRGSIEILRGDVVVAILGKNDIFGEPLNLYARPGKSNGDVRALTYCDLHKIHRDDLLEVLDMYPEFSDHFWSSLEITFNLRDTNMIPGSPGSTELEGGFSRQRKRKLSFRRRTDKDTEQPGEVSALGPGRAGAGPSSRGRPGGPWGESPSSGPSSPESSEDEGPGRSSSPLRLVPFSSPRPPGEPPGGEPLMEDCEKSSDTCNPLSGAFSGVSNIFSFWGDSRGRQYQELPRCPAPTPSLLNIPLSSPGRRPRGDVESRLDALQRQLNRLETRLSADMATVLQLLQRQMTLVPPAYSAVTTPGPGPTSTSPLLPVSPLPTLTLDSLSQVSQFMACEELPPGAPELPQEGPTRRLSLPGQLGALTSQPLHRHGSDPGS
# Sequence of Cytochrome P450 2C19 (P33261 whole entry): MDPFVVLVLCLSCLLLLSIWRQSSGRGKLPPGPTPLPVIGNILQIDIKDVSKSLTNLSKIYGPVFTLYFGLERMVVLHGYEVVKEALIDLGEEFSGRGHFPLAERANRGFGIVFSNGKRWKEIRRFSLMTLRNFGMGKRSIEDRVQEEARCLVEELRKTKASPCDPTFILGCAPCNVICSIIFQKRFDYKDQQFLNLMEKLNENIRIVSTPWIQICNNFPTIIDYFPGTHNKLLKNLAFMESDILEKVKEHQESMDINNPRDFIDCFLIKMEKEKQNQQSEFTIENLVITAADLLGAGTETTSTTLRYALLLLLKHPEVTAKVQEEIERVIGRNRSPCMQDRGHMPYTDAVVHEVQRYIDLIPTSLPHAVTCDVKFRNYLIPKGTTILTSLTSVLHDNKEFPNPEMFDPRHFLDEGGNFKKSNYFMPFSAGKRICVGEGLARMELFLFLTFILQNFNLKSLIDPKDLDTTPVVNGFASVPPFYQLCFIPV
# Sequence of Cytochrome P450 2D6 (P10635 whole entry): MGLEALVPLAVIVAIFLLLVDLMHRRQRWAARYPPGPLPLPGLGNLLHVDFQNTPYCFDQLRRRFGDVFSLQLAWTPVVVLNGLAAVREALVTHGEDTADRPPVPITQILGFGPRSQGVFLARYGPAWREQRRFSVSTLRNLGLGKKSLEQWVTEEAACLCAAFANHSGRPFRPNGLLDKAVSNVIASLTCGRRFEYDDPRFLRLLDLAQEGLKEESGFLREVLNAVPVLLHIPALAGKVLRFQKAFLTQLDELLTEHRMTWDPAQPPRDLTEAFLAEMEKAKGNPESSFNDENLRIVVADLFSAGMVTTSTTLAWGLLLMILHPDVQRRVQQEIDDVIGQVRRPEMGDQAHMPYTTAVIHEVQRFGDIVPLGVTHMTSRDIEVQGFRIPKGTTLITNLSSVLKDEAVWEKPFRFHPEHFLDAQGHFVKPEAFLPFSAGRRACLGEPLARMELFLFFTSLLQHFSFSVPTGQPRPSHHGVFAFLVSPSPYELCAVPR
# Sequence of Cytochrome P450 2C9 (P11712 whole entry): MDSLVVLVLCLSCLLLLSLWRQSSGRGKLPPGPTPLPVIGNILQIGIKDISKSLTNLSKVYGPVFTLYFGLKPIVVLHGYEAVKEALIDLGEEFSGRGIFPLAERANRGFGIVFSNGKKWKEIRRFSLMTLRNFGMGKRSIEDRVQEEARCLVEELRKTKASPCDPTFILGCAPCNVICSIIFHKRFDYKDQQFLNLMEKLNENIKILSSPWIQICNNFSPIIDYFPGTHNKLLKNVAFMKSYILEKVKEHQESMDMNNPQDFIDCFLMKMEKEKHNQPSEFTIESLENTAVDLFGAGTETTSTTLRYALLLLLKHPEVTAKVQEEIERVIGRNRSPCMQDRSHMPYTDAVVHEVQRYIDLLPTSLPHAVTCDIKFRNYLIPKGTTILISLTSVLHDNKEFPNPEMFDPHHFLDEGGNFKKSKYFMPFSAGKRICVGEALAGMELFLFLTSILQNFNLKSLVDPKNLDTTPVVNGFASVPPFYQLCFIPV
# Sequence of Cytochrome P450 3A4 (P08684 whole entry, canonical isoform): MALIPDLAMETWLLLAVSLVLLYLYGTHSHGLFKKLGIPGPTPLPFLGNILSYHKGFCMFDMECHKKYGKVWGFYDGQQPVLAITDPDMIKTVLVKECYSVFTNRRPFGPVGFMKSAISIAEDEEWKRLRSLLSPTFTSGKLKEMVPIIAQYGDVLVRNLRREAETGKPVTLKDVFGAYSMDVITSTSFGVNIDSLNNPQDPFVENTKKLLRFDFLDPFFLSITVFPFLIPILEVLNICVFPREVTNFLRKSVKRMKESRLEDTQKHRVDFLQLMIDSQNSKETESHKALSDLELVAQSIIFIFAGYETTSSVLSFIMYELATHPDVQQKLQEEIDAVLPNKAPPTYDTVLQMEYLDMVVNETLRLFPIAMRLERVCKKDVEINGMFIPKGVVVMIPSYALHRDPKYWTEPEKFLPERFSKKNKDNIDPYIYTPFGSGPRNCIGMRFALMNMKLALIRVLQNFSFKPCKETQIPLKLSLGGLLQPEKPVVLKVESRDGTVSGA
# Sequence of 3',5'-cyclic-AMP phosphodiesterase 4A (P27815 whole entry): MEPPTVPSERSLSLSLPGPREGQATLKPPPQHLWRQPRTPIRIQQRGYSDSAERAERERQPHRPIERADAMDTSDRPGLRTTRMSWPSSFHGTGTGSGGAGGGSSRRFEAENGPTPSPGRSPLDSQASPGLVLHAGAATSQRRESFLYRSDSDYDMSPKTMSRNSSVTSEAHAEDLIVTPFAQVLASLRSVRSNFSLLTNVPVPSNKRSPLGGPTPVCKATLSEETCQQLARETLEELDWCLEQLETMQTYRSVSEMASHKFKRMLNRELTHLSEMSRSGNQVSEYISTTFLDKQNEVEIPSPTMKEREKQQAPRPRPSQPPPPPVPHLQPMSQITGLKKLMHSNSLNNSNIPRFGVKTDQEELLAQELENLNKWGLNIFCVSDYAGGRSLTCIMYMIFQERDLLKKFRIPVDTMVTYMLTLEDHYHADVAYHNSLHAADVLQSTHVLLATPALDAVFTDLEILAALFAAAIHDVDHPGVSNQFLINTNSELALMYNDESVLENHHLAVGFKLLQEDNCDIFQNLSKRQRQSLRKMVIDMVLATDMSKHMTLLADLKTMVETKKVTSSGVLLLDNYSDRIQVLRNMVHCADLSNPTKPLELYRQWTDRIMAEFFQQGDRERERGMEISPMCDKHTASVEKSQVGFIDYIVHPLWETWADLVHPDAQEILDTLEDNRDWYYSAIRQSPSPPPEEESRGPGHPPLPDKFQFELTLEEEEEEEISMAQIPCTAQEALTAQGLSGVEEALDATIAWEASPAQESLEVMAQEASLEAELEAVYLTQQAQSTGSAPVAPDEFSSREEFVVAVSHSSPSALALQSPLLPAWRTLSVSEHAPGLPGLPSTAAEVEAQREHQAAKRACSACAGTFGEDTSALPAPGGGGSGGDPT
smiles,measurement,setting,value
Cc1ccc(O)c(C(=O)N[C@H]2CC[C@@H](NC(=O)c3cc(F)cnc3Oc3cccc(-c4ccc(CN5C[C@@H](C)N[C@@H](C)C5)cc4CN4CCOCC4)c3)CC2)c1,Activity,Rattus norvegicus [1],123 nM
same,ED80,Rattus norvegicus [2],78 nM
same,hepatocyte CLint,[3],13 µL/min/1e6 cells
same,pIC50,PBMC,10.40
same,half-life,[4],7 h
same,Vz/F,Rattus norvegicus [5],30 L/kg
same,inhibition,Rattus norvegicus [6],Active
same,Activity,Rattus norvegicus [7],88 nM
same,bioavailability,[8],< 16%
same,Vd,[9],16 L/kg
same,Activity,Rattus norvegicus [10],14 nM
same,half-life,[11],9 h
same,inhibition,Rattus norvegicus [12],Active
same,Activity,Rattus norvegicus [13],26 nM
same,inhibition,Rattus norvegicus [14],Active
same,clearance,[15],50 mL/min/kg
same,inhibition,Rattus norvegicus [16],Active
same,pIC50,Blood [17],7.90
same,half-life,[18],15 h
same,clearance,[19],19 mL/min/kg
same,log K,[20],1.88
same,Vd/F,[21],25 L/kg
same,ED80,Rattus norvegicus [22],0.6 µg/kg
same,pIC50,[23],> 8.00
same,solubility,[24],213 µM
same,pIC50,[25],5.20
same,Vd,[26],13 L/kg
same,Activity,Rattus norvegicus [27],33 nM
same,logD,[28],2.8
same,Activity,Rattus norvegicus [29],5 nM
same,bioavailability,[30],6%
same,fraction unbound,[31],0.013
same,ED80,Rattus norvegicus [32],60 µg/mL
same,pIC50,[33],10.60
same,IC50,Blood [34],0.501 nM
same,fraction unbound,[35],0.083
same,microsomal CLint,[36],78 µL/min/mg
same,Activity,Rattus norvegicus [37],9 nM
Cc1cc(C(=O)N[C@H]2CC[C@@H](NC(=O)c3cc(F)cnc3Oc3cccc(-c4ccc(O)cc4CN4CCOCC4)c3)CC2)nn1C,pIC50,Cytochrome P450 2D6,< 5.00
same,hepatocyte CLint,[3],120 µL/min/1e6 cells
same,pIC50,PBMC,10.20
same,inhibition,Rattus norvegicus [38],Active
same,half-life,[4],13 h
same,Vz/F,Rattus norvegicus [5],76 L/kg
same,Vd,[9],2.6 L/kg
same,inhibition,Rattus norvegicus [12],Active
same,inhibition (INH),Rattus norvegicus [14],37%
same,clearance,[15],69 mL/min/kg
same,inhibition,Rattus norvegicus [16],Active
same,pIC50,Cytochrome P450 2C19,5.20
same,pIC50,Cytochrome P450 2C9,6.60
same,solubility,[24],250 µM
same,pIC50,[25],4.50
same,pIC50,Cytochrome P450 3A4,6.30
same,logD,[28],3.1
same,fraction unbound,[31],0.056
same,inhibition at 50 µM,CYP (isoform not stated),73%
same,fraction unbound,[35],0.1
same,microsomal CLint,[36],> 150 µL/min/mg
